Measured values published in ChEMBL document CHEMBL1126787 (J Med Chem, 1993).

Tests used:
[1] = species: Homo sapiens; test: Association constant for the binding of carboxylate form to human serum albumin; type: functional
In short: (§1)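 Fluorescence lifetime titration of lactone or carboxylate form (20 μM total drug) with varying HSA. Phase-shift lifetimes measured with 30 MHz modulated excitation, emission taken through a 500-nm long-pass filter. Free fraction computed as (τ − τB)/(τF − τB). K and n obtained by nonlinear least-squares fit to K = [Db]/[Df][aa]^n, where aa is amino acid residues.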

[2] = species: Homo sapiens; test: Association constant for the binding of lactone form to human serum albumin; type: functional; in short: as §1
[3] = Half-life period in PBS buffer at 37 C in the absence of human serum albumin; type: ADME
In short: (§2)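 Lactone-to-carboxylate hydrolysis of drug (1 μM total) in PBS (137 mM NaCl, 3 mM KCl, 8 mM Na2HPO4, 1 mM KH2PO4, pH 7.4) at 37 °C, with or without 20 mg/mL (290 μM) HSA. Monitored by HPLC over time. t1/2 and equilibrium % lactone fitted to decay profiles by nonlinear least squares. Average of at least three independent kinetic runs.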

[4] = Half-life period in human plasma; type: ADME
In short: (§3)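 Drug (1 μM) incubated at 37 °C in human plasma, continuously aerated with blood gas to hold pH 7.6 ± 0.1. Lactone hydrolysis followed by HPLC. t1/2 and equilibrium % lactone fitted to decay profiles by nonlinear least squares. Average of at least three independent kinetic runs.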

[5] = species: Homo sapiens; test: % of lactone form at equilibrium in human plasma; type: functional; in short: as §3
[6] = Half-life period in PBS buffer at 37 degree C in the absence of human serum albumin; type: ADME; in short: as §2
[7] = species: Homo sapiens; test: % of lactone form at equilibrium in HSA buffer at 37 degree C in the presence of human serum albumin; type: functional; in short: as §2
[8] = species: Homo sapiens; test: n value for the binding of lactone form to human serum albumin (n value = number of amino acid per binding site); type: functional; in short: as §1
[9] = species: Homo sapiens; test: n value for the binding of carboxylate form to human serum albumin (n value = number of amino acid per binding site); type: functional; in short: as §1
[10] = species: Homo sapiens; test: % of lactone form at equilibrium in PBS buffer at 37 degree C in the absence of human serum albumin; type: functional; in short: as §2
[11] = Half-life period in HSA buffer at 37 degree C in the presence of human serum albumin; type: ADME; conditions: buffer with human serum albumin; in short: as §2
[12] = species: Homo sapiens; test: % of lactone form at equilibrium in HSA buffer at 37 C in the presence of human serum albumin; type: functional
[13] = Half-life period in HSA buffer at 37 C in the presence of human serum albumin; type: ADME; conditions: buffer with human serum albumin
[14] = species: Homo sapiens; test: % of lactone form at equilibrium in PBS buffer at 37 C in the absence of human serum albumin; type: functional

Structure (SMILES) | K [1] | K [2] | half-life [3] [min] | half-life [4] [min] | Activity [5] [%] | half-life [6] [min] | Activity [7] [%] | Activity [8] | Activity [9] | Activity [10] [%] | half-life [11] [min] | Activity [12] [%] | half-life [13] [min] | Activity [14] [%]
CCc1c2c(nc3ccc(O)cc13)-c1cc3c(c(=O)n1C2)COC(=O)[C@]3(O)CC [7-ETHYL-10-HYDROXYCAMPTOTHECIN] | 148 1/Maa | 636 1/Maa | 19.9 | 34.3 | 24 |  |  |  |  |  |  |  |  | 
CC[C@@]1(O)C(=O)OCc2c1cc1n(c2=O)Cc2cc3ccccc3nc2-1 [CAMPTOTHECIN] | 4700 1/Maa | 30 1/Maa |  | 10.6 | <0.2 | 16.9 | <0.5 | 1.8 | 2.3 | 13 | 12.6 |  |  | 
CC[C@@]1(O)C(=O)OCc2c1cc1n(c2=O)Cc2cc3cc(O)ccc3nc2-1 [HYDROXYCAMPTOTHECIN] | 264 1/Maa | 135 1/Maa | 22.1 | 18.6 | 6 |  |  | 1.7 | 1.7 |  |  | 4 | 21.1 | 16
